Assay results reported in ChEMBL document CHEMBL3098013, “Novel pyrazole integrated 1,3,4-oxadiazoles: synthesis, characterization and antimicrobial evaluation” (2014).
≈ marks a conversion by molar mass, not a printed value.

Legend:
Type in all cases: functional
[1] = system: Fusarium verticillioides; test: Antimicrobial activity against Fusarium moniliforme MTCC 156 after 48 hrs by microdilution method; settings: MTCC 156, 48 h
Procedure, shortened: (§1)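 The minimal inhibitory concentration was determined by dilution, alongside minimal bactericidal concentration for bacterial strains and minimal fungicidal concentration for fungal strains. Tests were run in six replicates, and the value is the mean of at least three determinations.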

[2] = system: Fusarium oxysporum; test: Antimicrobial activity against Fusarium oxysporum MTCC 284 after 48 hrs by microdilution method; settings: MTCC 284, 48 h; procedure, shortened: as §1
[3] = system: Aspergillus niger; test: Antimicrobial activity against Aspergillus niger MTCC 281 after 48 hrs by microdilution method; settings: MTCC 281, 48 h; procedure, shortened: as §1
[4] = system: Aspergillus flavus; test: Antimicrobial activity against Aspergillus flavus MTCC 873 after 48 hrs by microdilution method; settings: MTCC 873, 48 h; procedure, shortened: as §1
[5] = system: Klebsiella pneumoniae; test: Antimicrobial activity against Klebsiella pneumoniae MTCC 3384 after 24 hrs by microdilution method; settings: MTCC 3384, 24 h; procedure, shortened: as §1
[6] = system: Escherichia coli; test: Antimicrobial activity against Escherichia coli MTCC 724 after 24 hrs by microdilution method; settings: MTCC 724, 24 h; procedure, shortened: as §1
[7] = system: Staphylococcus aureus; test: Antimicrobial activity against Staphylococcus aureus MTCC 96 after 24 hrs by microdilution method; settings: MTCC 96, 24 h; procedure, shortened: as §1
[8] = system: Bacillus cereus; test: Antimicrobial activity against Bacillus cereus MTCC 8372 after 24 hrs by microdilution method; settings: MTCC 8372, 24 h; procedure, shortened: as §1
[9] = system: Fusarium verticillioides; test: Antimicrobial activity against Fusarium moniliforme MTCC 156 at 100 ug/ml after 48 hrs by disc diffusion method; settings: MTCC 156, 48 h, read-out: DIZ
Procedure, shortened: (§2)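 Agar diffusion read-out is the diameter of the inhibition zone in mm. Each test was run in six replicates and reported as mean ± standard deviation, taken from at least three determinations.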

[10] = system: Fusarium verticillioides; test: Antimicrobial activity against Fusarium moniliforme MTCC 156 at 50 ug/ml after 48 hrs by disc diffusion method; settings: MTCC 156, 48 h, read-out: DIZ; procedure, shortened: as §2
[11] = system: Fusarium oxysporum; test: Antimicrobial activity against Fusarium oxysporum MTCC 284 at 100 ug/ml after 48 hrs by disc diffusion method; settings: MTCC 284, 48 h, read-out: DIZ; procedure, shortened: as §2
[12] = system: Fusarium oxysporum; test: Antimicrobial activity against Fusarium oxysporum MTCC 284 at 50 ug/ml after 48 hrs by disc diffusion method; settings: MTCC 284, 48 h, read-out: DIZ; procedure, shortened: as §2
[13] = system: Aspergillus niger; test: Antimicrobial activity against Aspergillus niger MTCC 281 at 100 ug/ml after 48 hrs by disc diffusion method; settings: MTCC 281, 48 h, read-out: DIZ; procedure, shortened: as §2
[14] = system: Aspergillus niger; test: Antimicrobial activity against Aspergillus niger MTCC 281 at 50 ug/ml after 48 hrs by disc diffusion method; settings: MTCC 281, 48 h, read-out: DIZ; procedure, shortened: as §2
[15] = system: Aspergillus flavus; test: Antimicrobial activity against Aspergillus flavus MTCC 873 at 100 ug/ml after 48 hrs by disc diffusion method; settings: MTCC 873, 48 h, read-out: DIZ; procedure, shortened: as §2
[16] = system: Aspergillus flavus; test: Antimicrobial activity against Aspergillus flavus MTCC 873 at 50 ug/ml after 48 hrs by disc diffusion method; settings: MTCC 873, 48 h, read-out: DIZ; procedure, shortened: as §2
[17] = system: Klebsiella pneumoniae; test: Antimicrobial activity against Klebsiella pneumoniae MTCC 3384 at 100 ug/ml after 24 hrs by disc diffusion method; settings: MTCC 3384, 24 h, read-out: DIZ; procedure, shortened: as §2
[18] = system: Escherichia coli; test: Antimicrobial activity against Escherichia coli MTCC 724 at 100 ug/ml after 24 hrs by disc diffusion method; settings: MTCC 724, 24 h, read-out: DIZ; procedure, shortened: as §2
[19] = system: Klebsiella pneumoniae; test: Antimicrobial activity against Klebsiella pneumoniae MTCC 3384 at 50 ug/ml after 24 hrs by disc diffusion method; settings: MTCC 3384, 24 h, read-out: DIZ; procedure, shortened: as §2
[20] = system: Escherichia coli; test: Antimicrobial activity against Escherichia coli MTCC 724 at 50 ug/ml after 24 hrs by disc diffusion method; settings: MTCC 724, 24 h, read-out: DIZ; procedure, shortened: as §2
[21] = system: Staphylococcus aureus; test: Antimicrobial activity against Staphylococcus aureus MTCC 96 at 100 ug/ml after 24 hrs by disc diffusion method; settings: MTCC 96, 24 h, read-out: DIZ; procedure, shortened: as §2
[22] = system: Staphylococcus aureus; test: Antimicrobial activity against Staphylococcus aureus MTCC 96 at 50 ug/ml after 24 hrs by disc diffusion method; settings: MTCC 96, 24 h, read-out: DIZ; procedure, shortened: as §2
[23] = system: Bacillus cereus; test: Antimicrobial activity against Bacillus cereus MTCC 8372 at 100 ug/ml after 24 hrs by disc diffusion method; settings: MTCC 8372, 24 h, read-out: DIZ; procedure, shortened: as §2
[24] = system: Bacillus cereus; test: Antimicrobial activity against Bacillus cereus MTCC 8372 at 50 ug/ml after 24 hrs by disc diffusion method; settings: MTCC 8372, 24 h, read-out: DIZ; procedure, shortened: as §2

Row | SMILES | MFC [1] | MIC [1] | MFC [2] | MIC [2] | MFC [3] | MIC [3] | MFC [4] | MIC [4] | MBC [5] | MIC [5] | MBC [6] | MIC [6] | MBC [7] | MIC [7] | MBC [8] | MIC [8] | zone of inhibition at 100 µg/mL [9] | zone of inhibition at 50 µg/mL [10] | zone of inhibition at 100 µg/mL [11] | zone of inhibition at 50 µg/mL [12] | also measured
1 | COc1ccc(-c2nn(-c3ccccc3)c(C)c2-c2nnc(-c3ccccc3)o2)cc1 | 290 µg/mL (≈ 710 µM) | 40 µg/mL (≈ 97.9 µM) | 280 µg/mL (≈ 685 µM) | 40 µg/mL (≈ 97.9 µM) | 275 µg/mL (≈ 673 µM) | 45 µg/mL (≈ 110 µM) | 270 µg/mL (≈ 661 µM) | 50 µg/mL (≈ 122 µM) | 260 µg/mL (≈ 637 µM) | 35 µg/mL (≈ 85.7 µM) | 240 µg/mL (≈ 588 µM) | 35 µg/mL (≈ 85.7 µM) | 240 µg/mL (≈ 588 µM) | 40 µg/mL (≈ 97.9 µM) | 240 µg/mL (≈ 588 µM) | 50 µg/mL (≈ 122 µM) | 6 mm | 3 mm | 6 mm | 4 mm | zone of inhibition at 100 µg/mL [13]: 6 mm; zone of inhibition at 50 µg/mL [14]: 2 mm; zone of inhibition at 100 µg/mL [15]: 8 mm; zone of inhibition at 50 µg/mL [16]: 2 mm; zone of inhibition at 100 µg/mL [17]: 9 mm; zone of inhibition at 100 µg/mL [18]: 14 mm; zone of inhibition at 50 µg/mL [19]: 4 mm; zone of inhibition at 50 µg/mL [20]: 8 mm; zone of inhibition at 100 µg/mL [21]: 8 mm; zone of inhibition at 50 µg/mL [22]: 4 mm; zone of inhibition at 100 µg/mL [23]: 9 mm; zone of inhibition at 50 µg/mL [24]: 4 mm
2 | Cc1c(-c2nnc(-c3ccc([N+](=O)[O-])cc3)o2)c(-c2ccc([N+](=O)[O-])cc2)nn1-c1ccccc1 | 290 µg/mL (≈ 619 µM) | 55 µg/mL (≈ 117 µM) | 280 µg/mL (≈ 598 µM) | 50 µg/mL (≈ 107 µM) | 275 µg/mL (≈ 587 µM) | 45 µg/mL (≈ 96.1 µM) | 275 µg/mL (≈ 587 µM) | 40 µg/mL (≈ 85.4 µM) | 170 µg/mL (≈ 363 µM) | 25 µg/mL (≈ 53.4 µM) | 175 µg/mL (≈ 374 µM) | 25 µg/mL (≈ 53.4 µM) | 155 µg/mL (≈ 331 µM) | 20 µg/mL (≈ 42.7 µM) | 160 µg/mL (≈ 342 µM) | 20 µg/mL (≈ 42.7 µM) | 18 mm | 8 mm | 16 mm | 8 mm | zone of inhibition at 100 µg/mL [13]: 14 mm; zone of inhibition at 50 µg/mL [14]: 6 mm; zone of inhibition at 100 µg/mL [15]: 11 mm; zone of inhibition at 50 µg/mL [16]: 8 mm; zone of inhibition at 100 µg/mL [17]: 16 mm; zone of inhibition at 100 µg/mL [18]: 22 mm; zone of inhibition at 50 µg/mL [19]: 8 mm; zone of inhibition at 50 µg/mL [20]: 12 mm; zone of inhibition at 100 µg/mL [21]: 20 mm; zone of inhibition at 50 µg/mL [22]: 12 mm; zone of inhibition at 100 µg/mL [23]: 22 mm; zone of inhibition at 50 µg/mL [24]: 14 mm
